The source of these data is publication PMC5033713 (Neuron, 2016).

Structures are written as SMILES.

What all share (format): cell-based
Test [1] deals with GluA2 S615A (Rattus norvegicus, UniProt P19491, S636A). The test is described as follows: Whole-cell patch-clamp, current inhibition of alanine mutant S615A. For orientation: Patch clamp records ionic current or voltage across a cell membrane.
For test [2], the target named is GluA2 S788A (Rattus norvegicus, UniProt P19491, S809A). The test is described as follows: Whole-cell patch-clamp, current inhibition of alanine mutant S788A. To be noted: S788 alanine substitution versus wild-type. In short, it runs like this:
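Alanine-substituted GluA2 transiently expressed in HEK293 cells. Whole-cell currents evoked by Glu via rapid theta-pipette solution exchange, co-applied with graded noncompetitive inhibitor concentrations. Normalized current concentration dependencies fitted with the logistic equation. Mutant IC50 expressed relative to the wild-type receptor value.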

In test [3] the target is GluA2F623A (Rattus norvegicus, UniProt P19491, F644A). The test is described as follows: Whole-cell patch-clamp, current inhibition of alanine mutant GluA2F623A.
The target in test [4] is GluA2Del (Rattus norvegicus, UniProt P19491, C610A/DEL399-404/DEL566-584/E587D/G405E/N256E/N406D/N413Q/S585D/S586T/V397L, form not given). To be noted: for voltage dependence of current inhibition: GluA2Del receptor-mediated current; for Hill coefficient (nHill): GluA2Del, HEK293, 3 mM Glu co-application, −60 mV, 30 μM CTZ, logistic fit.
Test [5] concerns the target GluA2D519A (Rattus norvegicus, UniProt P19491, D540A). The test is described as follows: Whole-cell patch-clamp, current inhibition of alanine mutant GluA2D519A. Put shortly: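 Rat GluA2 D519A transiently expressed in HEK293 cells (Lipofectamine 2000). Whole-cell recording at −60 mV with piezo-driven theta-pipette fast solution exchange. 500 ms co-applications of 3 mM Glu with graded test compound concentrations, 30 μM CTZ present throughout, Glu alone as control. Logistic fits of normalized currents gave IC50 and nHill, n = 7 cells. IC50 also expressed relative to wild-type.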

For test [6], the target named is GluA2WT (Rattus norvegicus, UniProt P19491). To be noted: for voltage dependence of current inhibition: GluA2WT receptor-mediated current; for Hill coefficient (nHill): GluA2WT, HEK293, 3 mM Glu co-application, −60 mV, 30 μM CTZ, logistic fit.

Consider `CNC(=O)N1N=C(c2ccc(N)cc2)c2cc3c(cc2CC1C)OCO3` (stereo not shown) [GYKI, GYKI 53655], for which, in test [1], the “change in IC50 value compared to wild-type” value is recorded as “two orders of magnitude increase”. Besides, in test [2], the “effect of substitution on inhibition” value is reported as “Reduced affinity”. Further, the concentration for half-maximal inhibition (IC50) in test [3] came to 153 ± 8 µM; in test [5] it was 3.8 ± 0.58 µM; in test [6] it was 14.5 ± 1.6 µM. Besides, the nHill in test [3] (F623A mutant, 3 mM Glu, −60 mV, 30 μM CTZ) is on record as 1.18 ± 0.07; in test [5] (D519A mutant, 3 mM Glu, −60 mV, 30 μM CTZ), 1.58 ± 0.12. Also, the “voltage dependence of current inhibition” value in test [4] and in test [6] was “voltage independent” each time. Also, the “Hill coefficient (nHill)” value in test [4] and in test [6] was 1.29 ± 0.08 in each case.

With `N#Cc1ccccc1-c1cc(-c2ccccn2)cn(-c2ccccc2)c1=O` [PMP, perampanel], in test [2], the “effect of substitution on inhibition” value is reported as “no appreciable effect”. Also, in test [3] (F623A mutant), the “change in IC50 value compared to wild-type” value is given as “two orders of magnitude increase”. Moreover, in test [4], the “voltage dependence of current inhibition” value is on record as “voltage independent” and the “Hill coefficient (nHill)” value is listed as 1.08 ± 0.04. Moreover, the “effect of substitution on inhibition” value in test [5] (D519 alanine substitution versus wild-type) was “no appreciable effect”. In test [6], 0.89 ± 0.07 µM corresponded to half-maximal inhibition (IC50), the “voltage dependence of current inhibition” value was “voltage independent” and the “Hill coefficient (nHill)” value worked out at 1.08 ± 0.05.

Usually IC50 stands for the concentration needed to halve the response being measured. A higher IC50 goes with lower potency.
